STAT1 inh: reduces IFN-gamma driven STAT1 reporter signal; NIH 3T3 STAT1-luciferase reporter, luminescence; inhibition, % at 5.5 µM; 200,000 compounds, 0.35% hits; AID 920;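 active means inhibition above a set limit, the mean inhibition across all tested compounds plus 3 SD, cut at about 34% in these data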;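 further: 0% = IFN-gamma with DMSO and 100% = IFN-gamma with 300 µM nifuroxazide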
STAT1 activator: activators of IFN-gamma induced STAT1 signaling; 200,000 compounds, 2.6% hits; NIH 3T3 STAT1-luciferase reporter, luminescence; 100% = IFN-gamma alone, no compound; activation (% of control), % at 5.5 µM;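 active means activation above the screen-wide mean activation plus 3 SD, cut at about 130% in these data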;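 further: raw ratio to IFN-gamma control signal so 100% means no change and 0% no light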
STAT3 blocker: inhibitors of IL-6 induced STAT3 signaling; U3A cells, IL-6 STAT3-luciferase reporter, luminescence; host cell line lacks STAT1; inhibition, % at 5.5 µM; 190,000 compounds, 0.89% hits;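 active means inhibition above the mean inhibition across all screened compounds plus 3 SD, cut at about 44% in these data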;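 further: 0% = DMSO only wells and 100% = 100 µM nifuroxazide control wells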
STAT3 activator: STAT3 signaling activation. activation (% of control), % at 5.6 µM. 190,000 compounds, 0.91% hits. AID 871. U3A cells, IL-6 STAT3-luciferase reporter, luminescence; 100% = signal with IL-6 EC80 alone;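 active means activation above the screen-wide mean of compound activation plus 3 SD, cut at about 130% in these data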;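 further: 0% = background luminescence of wells with medium and substrate only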
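Material: STAT1-lacking human U3A cells, STAT3 luciferase reporter | Benchmarks: IL-6-only wells as 100% reference | Probe or stimulus: IL-6 (33 ng/mL) | Timing: Compound 1 h, then IL-6 6 h at 37 °C | Detection: Luminescence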
Numbers without * were called inactive. In the library only some 4.3% were active in any assay of this set; here they are far more common.

SMILES | STAT1 inh | STAT1 activator | STAT3 blocker | STAT3 activator
CCn1cc(/C=N/N=C2\CCC3C4CCc5cc(O)ccc5C4CC[C@]23C)c(C)n1 (some centres undefined) | 8.0 | 92.6 | 12.3 | 95.7
Cn1c(CC(=O)Nc2ccccc2C(F)(F)F)c(Sc2ccccc2)c2ccccc21 | 5.1 | 95.4 | 4.9 | 96.6
COc1ccccc1OCC(=O)Nc1ccc(-c2nnc(-c3ccco3)o2)cc1 | -20.8 | 120.2 | -4.2 | 105.6
Cc1ccc2nc3sc(C(=O)NCc4ccco4)c(N)c3cc2c1 | -40.1 | 139.4* | 39.7 | 69.6
c1ccc(-c2cc3n(c2)CCc2ccccc2-3)cc1 | -42.5 | 130.0* | -105.5 | 190.8*
CN(C)c1ccc([C@@H]2[C@@H]([N+](=O)[O-])[C@H]3C=Cc4ccccc4N3[C@H]2C(=O)c2ccc(Cl)cc2)cc1 | 13.6 | 87.6 | -55.0 | 144.6*
CCOC(=O)COc1ccc2ccccc2c1/C=C/[N+](=O)[O-] | -2.2 | 102.0 | 8.4 | 91.1
CC(C)(C)NC(=O)NC(=O)CSc1nnc(COc2ccccc2Cl)o1 | -7.7 | 107.2 | 2.7 | 101.6
O=C(/C=C/c1ccccc1)OCc1cnc(Cl)s1 | -0.2 | 100.1 | 19.6 | 86.0
O=C(Nc1ccc2c(c1)oc1ccccc12)c1ccc(Br)o1 | -43.4 | 139.4* | 7.5 | 97.1
CCCCNC(=O)N(C)c1nc2ccccc2s1 | -37.6 | 133.0* | -11.7 | 114.2
O=C(O)C(=O)/C(=C\c1ccccc1)c1ccc2ccccc2n1 | -47.9 | 144.2* | -82.4 | 168.8*
CCN(CC)C(=O)C[n+]1cccc(C(N)=O)c1 | -2.5 | 102.2 | -2.2 | 106.2
CC1=NN(c2ccccc2)C(=O)C1N=Nc1ccccc1 (centres undefined) | -9.7 | 108.7 | -38.8 | 133.4*
Cc1cc(/C=N/NC(=O)c2cccs2)c(C)n1-c1cnccn1 | -54.5 | 146.6* | -9.1 | 113.5
CCc1ccc(-c2csc(-c3c[nH]c4ccccc34)n2)cc1 | -35.7 | 131.8* | -14.3 | 112.5
CC1=NN(C(N)=S)C(=O)C1N=Nc1ccccc1 (centres undefined) | -34.4 | 129.5* | 5.2 | 98.8
CCN(C)c1ccc(/C=N\n2nnnc2N)cc1 | -44.5 | 140.7* | 7.9 | 98.2
COc1cccc(C(C(=O)NC2CCCC2)N(C(=O)c2ccco2)c2ccc(-n3cnnn3)c(C)c2)c1OC (centres undefined) | -9.2 | 106.2 | -7.8 | 112.3
COc1ccc2oc(C(=O)NCCC(C)C)c(C)c2c1 | -41.0 | 134.6* | 11.1 | 92.6
O=C(NCc1ccco1)c1cc(-c2cccs2)on1 | -32.5 | 129.8* | -3.9 | 106.1
COC(=O)Cc1[nH]n(-c2ccccc2)c(=O)c1C(C)=Nc1ccccc1 | -9.3 | 108.3 | 2.8 | 104.2
Cc1ccsc1/C=N/NC(=O)c1ccccn1 | -53.9 | 148.0* | 6.5 | 94.5
Cc1ccc(C(=O)Cn2ncsc2=N)cc1 | -33.3 | 130.4* | -6.9 | 110.3
COc1cc(-c2nnc(SCC(=O)NC3CCS(=O)(=O)C3)o2)cc(OC)c1OC (centres undefined) | -0.3 | 100.2 | 5.5 | 100.2
SMILES | STAT1 inh | STAT1 activator | STAT3 blocker | STAT3 activator
CN(C)S(=O)(=O)c1ccc(C(=O)NCCSc2ccc(Br)cc2)cc1 | 3.8 | 96.0 | 4.8 | 97.0
O=C(NC(=S)N1CCCc2ccccc21)c1ccc([N+](=O)[O-])cc1 | -10.9 | 107.3 | 7.5 | 101.6
COc1ccc(C(=O)Nc2sc(C)c(C)c2CN2CC(C)OC(C)C2)cc1 (centres undefined) | -21.9 | 119.6 | -4.2 | 105.4
Cn1c(SCc2ccc(C#N)cc2Cl)nc2ccccc21 | -49.9 | 145.2* | 10.7 | 91.5
CCC(Oc1ccccc1)C(=O)NCCOC (centres undefined) | 8.2 | 92.7 | -17.9 | 112.4
CCC(=O)Nc1cccc(C(=O)OCC(=O)c2ccccc2Cl)c1 | -32.2 | 129.5* | -14.8 | 118.2
CCN(CC)C(=O)c1cc(-c2ccc(Br)cc2)on1 | -51.7 | 146.8* | 12.1 | 90.3
O=C(COC(=O)C12CC3CC(CC(C3)C1)C2)NCCc1ccccc1 | 0.4 | 99.6 | 0.2 | 100.0
COc1ccc(NC(=O)/C=C/c2ccc3c(c2)OCO3)cc1 | -35.0 | 130.9* | 15.2 | 88.3
O=C(NS(=O)(=O)Oc1ccc(F)c(Cl)c1)OC[C@@H]1CCCN2CCCCC12 (some centres undefined) | -4.2 | 102.2 | 5.7 | 104.6
Cc1sc(NC(=O)c2cccs2)c(C(N)=O)c1C | -44.1 | 140.3* | -14.7 | 115.6
CC(=O)Nc1cc(C(=O)OCC(=O)c2ccccc2)ccc1C | -41.4 | 136.4* | 4.6 | 98.5
FC(F)Sc1ccc(-n2c(-c3ccc(Cl)cc3)c[n+]3c2CCC3)cc1 | 11.5 | 87.8 | 16.0 | 90.5
COc1ccc(/C=N/N2C(=O)c3ccccc3C2=O)cc1 | -3.2 | 102.8 | 1.5 | 101.1
CCOc1ccc(S(=O)(=O)N2CCN(C(=O)c3sccc3C)CC2)cc1 | 10.8 | 90.0 | 5.1 | 96.0
N#C/C(=C1/CCCCCN1)c1nc2ccccc2[nH]1 | -32.6 | 129.6* | 1.2 | 107.7
Cc1ccc(C(=O)N/N=C2\CCc3ccccc32)c(C)c1 | -54.3 | 149.0* | -2.5 | 105.4
COc1ccc(/C=N/Nc2nccnc2Cl)cc1 | -3.7 | 103.4 | 37.1 | 68.9
CCC(C(=O)Nc1cccc(C(=O)O)c1C)c1ccccc1 (centres undefined) | -8.0 | 107.5 | 4.3 | 104.6
CC(=O)c1ccc(NC(=O)COC(=O)c2nc(Cl)ccc2Cl)cc1 | -2.5 | 100.9 | 3.7 | 102.7
Cc1ccc(-c2ccccc2[C@@H]2C[C@H]3CN(C)C(=O)[C@]34CCCN24)o1 | -1.9 | 100.3 | -2.1 | 105.9
O=C(NC(=S)N1CCCc2ccccc21)c1ccc(Br)cc1 | 2.3 | 97.9 | -46.2 | 133.2*
CC(=O)c1sc(NC(=O)c2cccc(C)c2)nc1C | -35.1 | 131.0* | 22.0 | 82.7
CC(=O)c1c(C)[nH]c(C(=O)NCCc2ccccc2)c1C | -53.7 | 149.2* | 9.9 | 96.0
CC(C)(C)C(=O)Cn1c(=O)n(-c2ccc(F)cc2F)c(=O)c2sccc21 | 3.2 | 95.7 | 2.4 | 99.7
SMILES | STAT1 inh | STAT1 activator | STAT3 blocker | STAT3 activator
Brc1ccc2nc(N3CCN(c4ccccc4)CC3)sc2c1 | -35.5 | 129.4* | 8.7 | 96.7
S=C(NCCN1CCOCC1)Nc1ccccc1Cl | 10.0 | 91.1 | 5.4 | 97.7
CCOC(=O)c1sc(=NC(=O)c2ccccc2)n(C)c1C | -41.0 | 137.8* | -28.0 | 131.9
O=C(NC(Nc1nc2ccc([N+](=O)[O-])cc2s1)(C(F)(F)F)C(F)(F)F)c1cccnc1 | 45.6* | 59.2 | 70.7* | 42.4
COC(=O)c1ccc(NC(=O)c2snnc2-c2ccccc2)cc1 | 8.3 | 90.5 | 25.1 | 84.3
O=C(CO/N=C\c1ccccc1)Nc1ccccc1C(=O)N1CCOCC1 | 19.8 | 82.6 | 7.8 | 95.8
COc1ccc(OC)c(NC(=O)COC(=O)CCCN2C(=O)c3ccccc3C2=O)c1 | 1.6 | 98.6 | 7.1 | 96.2
O=C(OCc1nc2ccccc2s1)c1cccc(S(=O)(=O)N2CCOCC2)c1 | -33.0 | 130.3* | -40.2 | 139.0*
O=C(NCc1ccco1)c1cc(-c2ccccc2)on1 | -33.6 | 131.0* | -1.0 | 103.2
CCC1(C)N=C(c2ccc3c(c2)OCO3)CC(c2ccccc2O)N1 (centres undefined) | 7.3 | 93.3 | -43.6 | 143.6*
CC(CCc1ccccc1)NC(=O)C(=O)Nc1ccccc1 (centres undefined) | -43.7 | 139.5* | -5.3 | 107.8
CN(C(=O)CC(=O)Nc1ccc(Cl)c(Cl)c1)c1ccccc1 | -3.3 | 102.1 | 0.4 | 100.7
CC(=O)Cn1nnc2sc(-c3ccccc3)cc2c1=O | -50.7 | 145.8* | -17.5 | 115.2
C/C(=N\Nc1ccc(S(=O)(=O)N2CCOCC2)cc1[N+](=O)[O-])C(C)C | -4.3 | 101.6 | -3.8 | 104.3
CCSc1ccc(-c2cccc([N+](=O)[O-])c2)nn1 | -45.0 | 137.3* | -4.6 | 107.9

Screens as filed in PubChem BioAssay.
